Measurements published in ChEMBL document CHEMBL4052821, “Chemical Modification for Proteolytic Stabilization of the Selective αvβ3 Integrin RGDechi Peptide: in Vitro and in Vivo Activities on Malignant Melanoma Cells” (J Med Chem, 2017).
The source made the active and inactive calls. No cut-off for these calls is given here. Where a SMILES comes first, the peptide text is derived from it.

Tests used:
[1] = system: WM266; assay: (§1) Antiadhesive activity in alphavbeta3 integrin overexpressing human WM266 cells assessed as inhibition of cell adhesion onto vitronectin at 50 uM preincubated for 30 mins followed by cell seeding on vitronectin by RTCA relative to control; type: functional
Procedure, shortened: (§2)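 WM266 cells (4 × 10^4, RPMI/10% FBS) preincubated 30 min at 4 °C with peptide (50 μM) in adhesion buffer, then seeded on wells coated overnight at 4 °C with 10 μg/mL matrix and blocked with 1.5% BSA. Impedance cell index read every minute over 0–24 h. Adhesion rate taken as slope between two time points, expressed as % of untreated control.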

[2] = system: WM266; assay: (§3) Antiadhesive activity in alphavbeta3 integrin overexpressing human WM266 cells assessed as inhibition of cell adhesion onto fibronectin at 50 uM preincubated for 30 mins followed by cell seeding on fibronectin by RTCA relative to control; type: functional; procedure, shortened: as §2
[3] = system: WM266; assay: (§4) Antiadhesive activity in alphavbeta3 integrin overexpressing human WM266 cells assessed as inhibition of cell binding to anti-alphaVbeta3 antibody at 50 uM after 1 hr by crystal violet staining-based assay relative to control; type: functional
Procedure, shortened: (§5)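 Plates coated with anti-αvβ3 antibody LM609 (10 μg/mL). WM266 cells (1.5 × 10^4/well) incubated with peptide (50 μM) for 1 h. Nonadherent cells washed off, adherent cells measured by crystal violet optical density as % of untreated control. At least three independent experiments in duplicate.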

[4] = system: WM266; assay: Antiinvasive activity in alphavbeta3 integrin overexpressing human WM266 cells at 50 uM after 18 hrs by Transwell assay relative to control; type: functional, cell-based
Procedure, shortened: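 Transwell inserts (8 μm) coated with ECL Cell Attachment. EDTA-detached WM266 cells (1 × 10^5, serum-free RPMI) with peptide (50 μM) in the upper chamber, 10% FBS RPMI below. Incubated 18 h at 37 °C. Invaded cells formalin-fixed, crystal violet stained and counted in four fields per chamber. Duplicate chambers.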

[5] = system: HeLa; assay: Antiadhesive activity in alphavbeta5 integrin overexpressing human HeLa cells assessed as inhibition of cell binding to anti-alphaVbeta5 antibody at 50 uM by RTCA cell index slope-based assay
[6] = system: Serum; assay: Metabolic stability in human serum at 1 mg/ml after 3 to 24 hrs by RP-HPLC method; type: ADME, cell-free
Procedure, shortened: (§6)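 Peptide solution (1 mg/mL, 160 μL) mixed with 400 μL human serum at 37 °C. Aliquots taken at 1, 2, 4, 8, 24 and 48 h were quenched with 15% TFA and centrifuged. Supernatants analysed by LC–MS, following loss of the intact-peptide peak.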

[7] = (§7) Antiadhesive activity in alphavbeta3 integrin overexpressing human WM266 cells assessed as inhibition of cell adhesion onto vitronectin preincubated for 30 mins followed by cell seeding on vitronectin measured after 1 hr by crystal violet staining-based assay; type: functional
Procedure, shortened: (§8)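 Dose–response adhesion: WM266 cells preincubated with increasing peptide concentrations, then seeded on plates precoated with vitronectin or fibronectin (10 μg/mL). Adherent cells quantified after 1 h by crystal violet staining as % of untreated control. IC50 derived from this curve; means ± SE of three independent experiments in triplicate.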

[8] = (§9) Antiadhesive activity in alphavbeta3 integrin overexpressing human WM266 cells assessed as inhibition of cell adhesion onto fibronectin preincubated for 30 mins followed by cell seeding on fibronectin measured after 1 hr by crystal violet staining-based assay; type: functional; procedure, shortened: as §8
[9] = as §4; type: functional; conditions: WM266, 1 h; procedure, shortened: as §5
[10] = Antimigratory activity in alphavbeta3 integrin overexpressing human WM266 cells at 50 uM after 24 hrs by wound healing assay relative to control; type: functional
Procedure, shortened: (§10)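 Confluent WM266 monolayers scratched with a pipette tip, washed with PBS, then given medium containing peptide (50 μM). Phase-contrast images taken at 0, 24 and 48 h. Wound width expressed as % of the 0 h value. Three experiments in triplicate.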

[11] = Antimigratory activity in alphavbeta3 integrin overexpressing human WM266 cells at 50 uM after 48 hrs by wound healing assay relative to control; type: functional; procedure, shortened: as §10
[12] = In vivo tumor uptake in CD1 nu/nu athymic mouse xenografted with alphavbeta3 integrin overexpressing human WM266 cells using NIR750 labeled compound at 1 nmol, iv after 3 to 24 hrs by fluorescence molecular tomography; type: ADME, organism-based, Neoplasm
Procedure, shortened: (§11)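 Peptides conjugated to VivoTag-S 750 NHS ester. 10 × 10^6 WM266 cells implanted in the right flank of CD1 nu/nu mice, fed alfalfa-free chow. At about 0.5 cm3 tumour volume, 1 nmol conjugate given i.v. (3 mice/group) under isoflurane. Whole-body FMT imaging at 3, 5 and 24 h, reported as tumour ROI counts/energy. Tumours excised at 24 h for ex vivo FMT.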

[13] = system: Serum; assay: Metabolic stability in human serum at 1 mg/ml after 48 hrs by RP-HPLC method; type: ADME, cell-free; procedure, shortened: as §6
[14] = as §1; type: functional; procedure, shortened: as §2
[15] = as §3; type: functional; procedure, shortened: as §2
[16] = system: WM266; assay: Antiadhesive activity in alphavbeta3 integrin overexpressing human WM266 cells assessed as inhibition of cell adhesion onto collagen 1 at 50 uM preincubated for 30 mins followed by cell seeding on collagen 1 by RTCA; type: functional, cell-based; procedure, shortened: as §2
[17] = system: WM266; assay: as §7; type: functional; procedure, shortened: as §8
[18] = system: WM266; assay: as §9; type: functional; procedure, shortened: as §8
[19] = target: Integrin alpha-V/beta-3 (Homo sapiens) (UniProt P05106+P06756); assay: Competitive binding affinity to alphavbeta3 integrin in human WM266 cells using NIR750-labeled compound at 1 nmole after 1 hr in presence of excess of unlabeled compound by DAPI staining-based confocal microscopic method; type: cell-based
Procedure, shortened: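 WM266 cells on coverslips incubated with 1 nmol NIR750-labelled peptide in DPBS/5% FBS for 1 h at 4 °C. For competition, cells were first preincubated 1 h at 4 °C with 1000-fold excess unlabelled parent. Cells fixed, DAPI-stained and immunostained for αvβ3, then imaged by confocal microscopy. Colocalization scored by Manders' coefficients.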

[20] = Ex vivo tumor uptake in CD1 nu/nu athymic mouse xenografted with alphavbeta3 integrin overexpressing human WM266 cells using NIR750 labeled compound at 1 nmol, iv after 24 hrs by fluorescence molecular tomography; type: ADME, organism-based, Neoplasm; procedure, shortened: as §11

Stability [6]	Drug uptake [12]	Stability [13]	Activity [19]	Drug uptake [20]	Structure (SMILES)	inhibition [1]	inhibition [2]	inhibition [3]	Activity [4]	inhibition [5]	IC50 [7] [µM]	IC50 [8] [µM]	inhibition at 50 µM [9] [%]	Activity [10] [%]	Activity [11] [%]	inhibition at 50 µM [14] [%]	inhibition at 50 µM [15] [%]	inhibition [16]	inhibition [17]	inhibition [18]
–	–	–	–	–	N=C(N)NCCC[C@@H]1NC(=O)CNC(=O)[C@H](CC(=O)O)NC(=O)[C@@H](Cc2ccccc2)NC(=O)[C@H](CCCCN)NC1=O	Active	Active	Active	Active	Active	–	–	–	–	–	–	–	–	–	–
Unstable	Active	–	–	–	CSCC[C@H](NC(=O)CC[C@@H]1NC(=O)[C@H](CC(=O)O)NC(=O)CNC(=O)[C@H](CCCNC(=N)N)NC(=O)[C@H](CCCCN)NC1=O)C(=O)N[C@@H](CC(=O)O)C(=O)N[C@@H](CC(=O)O)C(=O)N1CCC[C@H]1C(=O)NCC(=O)N[C@@H](CCCNC(=N)N)C(=O)N[C@@H](CC(N)=O)C(=O)N1CCC[C@H]1C(=O)N[C@@H](Cc1cnc[nH]1)C(=O)N[C@@H](CCCCNC(N)=O)C(=O)NCC(=O)N1CCC[C@H]1C(=O)N[C@@H](C)C(=O)N[C@H](C(=O)O)[C@@H](C)O (HELM PEPTIDE1{M.D.D.P.G.R.N.P.H.[NC(=O)NCCCC[C@H](N[*:1])C(=O)[*:2]].G.P.A.T}|PEPTIDE2{R.G.D.E.K}$PEPTIDE1,PEPTIDE2,1:R1-4:R3|PEPTIDE2,PEPTIDE2,1:R1-5:R2$$$V2.0)	–	–	–	Active	inactive	25.5	53	40	31	20	–	–	–	–	–
–	Active	Stable	Active	Active	CSCC[C@H](NC(=O)CC[C@@H]1NC(=O)[C@H](CC(=O)O)NC(=O)CNC(=O)[C@H](CCCNC(=N)N)NC(=O)[C@H](CCCCN)NC1=O)C(=O)N[C@@H](CC(=O)O)C(=O)N[C@@H](CC(=O)O)C(=O)N1CCC[C@H]1C(=O)NCC(=O)N[C@@H](CCCNC(=N)N)C(=O)N[C@@H](CC(N)=O)C(=O)N1CCC[C@H]1C(=O)N[C@@H](Cc1cnc[nH]1)C(=O)N[C@@H](CCCCNC(N)=O)C(=O)NCC(=O)N1CCC[C@H]1CN[C@@H](C)C(=O)N[C@H](C(=O)O)[C@@H](C)O (HELM PEPTIDE1{M.D.D.P.G.R.N.P.H.[NC(=O)NCCCC[C@H](N[*:1])C(=O)[*:2]].G.[C[C@H](NC[C@@H]1CCCN1[*:1])C(=O)N[C@H](C(=O)O)[C@@H](C)O]}|PEPTIDE2{R.G.D.E.K}$PEPTIDE1,PEPTIDE2,1:R1-4:R3|PEPTIDE2,PEPTIDE2,1:R1-5:R2$$$V2.0)	–	–	–	Active	inactive	5.2	20.7	40	54	33	55	33	inactive	Dose-dependent effect	Dose-dependent effect
